Test results published in ChEMBL document CHEMBL5705891, “Small-molecule kinase inhibitors provide insight into Mps1 cell cycle function” (Nat Chem Biol, 2010).
Active and inactive are the calls of the source. No cut-off for these calls is given here.

What was measured:
[1] = target: T1, Serine/threonine-protein kinase PLK4 (Homo sapiens) (UniProt O00444); assay: Induction of Plk4 in human U2OS cells assessed as increase in cell populations with extra centrosomes by centrin staining based analysis relative to control; conditions: filed as activator
T1 sequence (whole entry): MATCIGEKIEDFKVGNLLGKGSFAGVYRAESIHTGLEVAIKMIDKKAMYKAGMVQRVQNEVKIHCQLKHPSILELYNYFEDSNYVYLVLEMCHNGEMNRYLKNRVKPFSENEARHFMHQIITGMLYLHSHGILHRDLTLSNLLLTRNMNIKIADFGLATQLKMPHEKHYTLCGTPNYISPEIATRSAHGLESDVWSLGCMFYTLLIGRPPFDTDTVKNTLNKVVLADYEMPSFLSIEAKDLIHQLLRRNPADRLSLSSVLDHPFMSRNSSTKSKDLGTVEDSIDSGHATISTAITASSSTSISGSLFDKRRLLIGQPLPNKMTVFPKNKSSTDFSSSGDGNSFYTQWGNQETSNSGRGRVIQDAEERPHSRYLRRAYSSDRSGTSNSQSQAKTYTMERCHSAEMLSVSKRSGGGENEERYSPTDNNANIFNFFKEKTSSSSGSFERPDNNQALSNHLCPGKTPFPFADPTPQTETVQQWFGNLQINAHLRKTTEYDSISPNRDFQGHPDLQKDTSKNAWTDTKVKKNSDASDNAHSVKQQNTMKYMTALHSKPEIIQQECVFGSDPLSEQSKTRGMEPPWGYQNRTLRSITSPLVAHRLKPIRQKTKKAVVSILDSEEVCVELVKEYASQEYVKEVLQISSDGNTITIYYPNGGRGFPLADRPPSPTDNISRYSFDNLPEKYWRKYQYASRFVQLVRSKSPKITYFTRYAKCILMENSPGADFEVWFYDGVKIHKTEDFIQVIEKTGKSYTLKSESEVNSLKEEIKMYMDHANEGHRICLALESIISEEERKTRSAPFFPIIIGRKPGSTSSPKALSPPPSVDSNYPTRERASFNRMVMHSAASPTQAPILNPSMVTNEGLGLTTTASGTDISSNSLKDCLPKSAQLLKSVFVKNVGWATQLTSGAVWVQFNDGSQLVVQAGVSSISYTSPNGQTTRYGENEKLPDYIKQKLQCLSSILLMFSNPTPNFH
Method in brief: (§1)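 U2OS cells with doxycycline-inducible Plk4 were induced with doxycycline (2 μg·ml⁻¹) or given DMSO. Metaphase spindles carrying more than 2 centrosomes were counted by centrin staining (~300 spindles), and spindle polarity was followed by centrin/α-tubulin/DNA immunofluorescence.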

[2] = target: T1, Serine/threonine-protein kinase PLK4 (Homo sapiens); assay: Induction of Plk4 in human U2OS cells assessed as resolution of metaphase multipolar spindles into bipolar spindles in anaphase in cell populations with extra centrosomes by centrin staining based analysis; conditions: filed as activator; method in brief: as §1
[3] = test system: U2OS; assay: Induction of extra centrosomes in cell populations of thymidine-treated human U2OS cells expressing H2B-GFP and Plk4 overexpression assessed as fold delay in anaphase onset measured for 30 mins by time lapse imaging analysis relative to control; assay type: functional; conditions: 0.5 h
Method in brief: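 Doxycycline-inducible Plk4 U2OS cells expressing H2B-GFP were blocked with thymidine for 18 hrs and released into doxycycline (2 μg·ml⁻¹) for 10 hrs. A second 18-hr thymidine block followed, then release for 6 hrs before 5 μM inhibitor, with or without Plk4 induction. Cells were imaged by time-lapse at 37°C, 5% CO₂, timed from NEBD, and bipolar versus multipolar anaphases were scored. Values are mean ± SD of 3 independent experiments.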

[4] = test system: UTRM10; assay: Effect on thymidine-treated UTRM10 cells (unknown origin) with Mps1-/- incubated for 24 to 72 hrs by immunoblot analysis; assay type: functional, cell-based; conditions: time lower 24.0 hrs, time upper […]
[5] = target: T1, Serine/threonine-protein kinase PLK4 (Homo sapiens); assay: Induction of Plk4 in human U2OS cells assessed as bipolar cell division of cell populations with extra centrosomes by centrin staining based analysis; conditions: filed as activator; method in brief: as §1
[6] = target: Receptor-type tyrosine-protein kinase FLT3 (Homo sapiens) (UniProt P36888); assay: Inhibition of FLT3 (unknown origin) assessed as residual enzyme activity at 10 uM by Ambit kinase binding assay relative to control
[7] = target: Serine/threonine-protein kinase 33 (Homo sapiens, UniProt Q9BYT3); assay: Binding affinity to STK33 (unknown origin) assessed as dissociation constant by Ambit kinase binding assay
[8] = test system: U2OS; assay: Reversal of nocodazole-induced mitotic arrest in human U2OS cells assessed as decrease in cyclin B level at 10 uM incubated for 4 hrs in presence of MG132 by immunoblot analysis; assay type: functional, cell-based
[9] = test system: U2OS; assay: Reversal of s-trityl cysteine-induced mitotic arrest in human U2OS cells assessed as Ser10 phosphorylated Histone H3-positive 4c population at 10 uM incubated for 16 hrs by flow cytometry (reference value: 50 %); assay type: functional
[10] = target: Cyclin-G-associated kinase (Homo sapiens, UniProt O14976); assay: Binding affinity to GAK (unknown origin) assessed as dissociation constant by Ambit kinase binding assay
[11] = target: Serine/threonine-protein kinase PLK4 (Homo sapiens, UniProt O00444); assay: Binding affinity to PLK4 (unknown origin) assessed as dissociation constant by Ambit kinase binding assay
[12] = test system: U2OS; assay: Reversal of nocodazole-induced mitotic arrest in human U2OS cells assessed as decrease in cyclin B level at 0.3 to 10 uM incubated for 4 hrs by immunoblot analysis; assay type: functional, cell-based; conditions: dose 0.3-10 µM
[13] = test system: U2OS; assay: Reversal of s-trityl cysteine-induced mitotic arrest in human U2OS cells assessed as Ser10 phosphorylated Histone H3-positive 4c population at 5 uM incubated for 16 hrs by flow cytometry (reference value: 50 %); assay type: functional
[14] = target: Protein-tyrosine kinase 2-beta (Homo sapiens, UniProt Q14289); assay: Inhibition of PTK2B (unknown origin) assessed as residual enzyme activity at 10 uM by Ambit kinase binding assay relative to control
[15] = test system: UTRM10; assay: Upregulation of phosphorylated histone H3 level in UTRM10 cells (unknown origin) upto 10 uM by immunoblot analysis; assay type: functional, cell-based
[16] = target: Serine/threonine-protein kinase PLK3 (Homo sapiens, UniProt Q9H4B4); assay: Binding affinity to PLK3 (unknown origin) assessed as dissociation constant by Ambit kinase binding assay
[17] = target: Serine/threonine-protein kinase PLK1 (Homo sapiens, UniProt P53350); assay: Binding affinity to PLK1 (unknown origin) assessed as dissociation constant by Ambit kinase binding assay
[18] = target: T2, Cyclin-G-associated kinase (Homo sapiens) (UniProt O14976); assay: Inhibition of GAK (unknown origin) assessed as residual enzyme activity at 10 uM by Ambit kinase binding assay relative to control
T2 sequence (whole entry): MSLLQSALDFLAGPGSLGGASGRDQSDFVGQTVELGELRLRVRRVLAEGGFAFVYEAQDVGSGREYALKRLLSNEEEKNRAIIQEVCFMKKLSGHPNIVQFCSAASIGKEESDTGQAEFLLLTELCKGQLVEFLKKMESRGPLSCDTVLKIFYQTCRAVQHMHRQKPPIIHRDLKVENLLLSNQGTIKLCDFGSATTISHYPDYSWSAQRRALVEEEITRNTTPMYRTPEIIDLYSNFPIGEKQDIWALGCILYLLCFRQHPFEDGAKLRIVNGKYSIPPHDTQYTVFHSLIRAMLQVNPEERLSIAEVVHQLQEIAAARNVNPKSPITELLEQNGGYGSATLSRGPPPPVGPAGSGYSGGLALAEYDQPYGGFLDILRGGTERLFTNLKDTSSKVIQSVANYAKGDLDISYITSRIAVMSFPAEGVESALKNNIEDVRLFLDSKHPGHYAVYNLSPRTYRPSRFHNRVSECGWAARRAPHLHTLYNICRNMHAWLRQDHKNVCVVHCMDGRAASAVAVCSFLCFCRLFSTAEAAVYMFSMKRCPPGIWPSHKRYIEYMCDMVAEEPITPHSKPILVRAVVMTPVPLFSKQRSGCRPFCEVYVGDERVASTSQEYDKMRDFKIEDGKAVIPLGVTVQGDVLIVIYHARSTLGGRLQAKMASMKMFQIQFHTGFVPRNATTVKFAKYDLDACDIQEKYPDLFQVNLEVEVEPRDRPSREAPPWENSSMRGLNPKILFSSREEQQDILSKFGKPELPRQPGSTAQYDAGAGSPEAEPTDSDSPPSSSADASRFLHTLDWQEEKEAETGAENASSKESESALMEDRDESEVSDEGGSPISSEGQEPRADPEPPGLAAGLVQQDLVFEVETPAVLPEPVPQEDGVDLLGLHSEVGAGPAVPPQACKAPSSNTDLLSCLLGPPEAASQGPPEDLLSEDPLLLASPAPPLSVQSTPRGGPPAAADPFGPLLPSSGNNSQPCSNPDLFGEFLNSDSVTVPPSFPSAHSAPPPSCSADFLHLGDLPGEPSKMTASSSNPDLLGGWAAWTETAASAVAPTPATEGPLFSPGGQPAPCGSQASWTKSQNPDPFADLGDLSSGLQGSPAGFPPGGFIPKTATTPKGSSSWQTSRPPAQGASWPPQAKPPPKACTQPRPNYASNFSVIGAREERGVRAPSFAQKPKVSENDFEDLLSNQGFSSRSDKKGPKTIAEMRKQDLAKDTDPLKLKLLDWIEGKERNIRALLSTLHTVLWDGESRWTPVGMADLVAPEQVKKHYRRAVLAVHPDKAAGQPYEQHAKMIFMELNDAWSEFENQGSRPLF

[19] = test system: UTRM10; assay: Reversal of Paclitaxel-induced mitotic arrest in UTRM10 cells (unknown origin) by immunoblot analysis; assay type: functional, cell-based

Chain of Protein-tyrosine kinase 2-beta (Q14289 whole entry, looked up): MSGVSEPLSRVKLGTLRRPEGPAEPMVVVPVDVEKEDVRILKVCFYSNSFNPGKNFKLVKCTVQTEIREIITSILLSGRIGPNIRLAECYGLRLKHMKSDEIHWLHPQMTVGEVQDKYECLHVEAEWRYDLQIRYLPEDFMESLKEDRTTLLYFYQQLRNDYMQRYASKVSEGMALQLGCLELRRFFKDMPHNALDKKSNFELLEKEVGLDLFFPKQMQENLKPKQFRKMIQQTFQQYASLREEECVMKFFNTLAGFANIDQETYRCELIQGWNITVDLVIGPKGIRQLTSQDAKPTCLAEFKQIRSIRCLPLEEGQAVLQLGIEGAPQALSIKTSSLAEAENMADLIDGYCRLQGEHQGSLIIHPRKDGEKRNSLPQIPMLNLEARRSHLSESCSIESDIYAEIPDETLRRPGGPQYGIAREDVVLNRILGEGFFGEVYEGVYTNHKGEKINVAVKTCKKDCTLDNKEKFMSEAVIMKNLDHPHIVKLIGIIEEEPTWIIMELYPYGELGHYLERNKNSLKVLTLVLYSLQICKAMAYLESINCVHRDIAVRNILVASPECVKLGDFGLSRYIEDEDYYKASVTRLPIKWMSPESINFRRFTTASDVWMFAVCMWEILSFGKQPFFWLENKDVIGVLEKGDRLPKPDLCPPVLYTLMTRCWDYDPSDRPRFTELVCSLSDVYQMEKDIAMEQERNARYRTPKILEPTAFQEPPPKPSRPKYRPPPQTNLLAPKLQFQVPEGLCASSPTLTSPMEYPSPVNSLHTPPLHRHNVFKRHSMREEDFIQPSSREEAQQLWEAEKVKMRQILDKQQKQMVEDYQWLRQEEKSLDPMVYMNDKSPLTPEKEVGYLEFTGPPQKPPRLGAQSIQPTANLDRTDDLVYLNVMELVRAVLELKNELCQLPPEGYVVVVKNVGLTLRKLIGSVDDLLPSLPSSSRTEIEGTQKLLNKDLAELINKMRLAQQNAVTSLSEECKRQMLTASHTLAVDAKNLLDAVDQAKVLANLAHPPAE
Chain of Serine/threonine-protein kinase 33 (Q9BYT3 whole entry): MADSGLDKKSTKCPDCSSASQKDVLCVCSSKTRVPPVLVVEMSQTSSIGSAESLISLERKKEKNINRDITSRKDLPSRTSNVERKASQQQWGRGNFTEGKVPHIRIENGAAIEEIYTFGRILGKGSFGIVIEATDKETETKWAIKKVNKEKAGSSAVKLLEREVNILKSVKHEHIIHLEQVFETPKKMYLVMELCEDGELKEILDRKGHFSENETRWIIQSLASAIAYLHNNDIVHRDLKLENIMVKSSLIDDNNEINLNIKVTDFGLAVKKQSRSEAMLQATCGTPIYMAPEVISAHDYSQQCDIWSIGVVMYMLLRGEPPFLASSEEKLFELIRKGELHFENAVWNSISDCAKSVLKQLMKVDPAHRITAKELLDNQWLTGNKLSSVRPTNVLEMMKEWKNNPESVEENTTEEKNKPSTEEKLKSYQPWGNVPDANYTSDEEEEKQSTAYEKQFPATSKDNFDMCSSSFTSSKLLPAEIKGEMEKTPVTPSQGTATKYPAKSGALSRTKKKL
Chain of Serine/threonine-protein kinase PLK3 (Q9H4B4 whole entry): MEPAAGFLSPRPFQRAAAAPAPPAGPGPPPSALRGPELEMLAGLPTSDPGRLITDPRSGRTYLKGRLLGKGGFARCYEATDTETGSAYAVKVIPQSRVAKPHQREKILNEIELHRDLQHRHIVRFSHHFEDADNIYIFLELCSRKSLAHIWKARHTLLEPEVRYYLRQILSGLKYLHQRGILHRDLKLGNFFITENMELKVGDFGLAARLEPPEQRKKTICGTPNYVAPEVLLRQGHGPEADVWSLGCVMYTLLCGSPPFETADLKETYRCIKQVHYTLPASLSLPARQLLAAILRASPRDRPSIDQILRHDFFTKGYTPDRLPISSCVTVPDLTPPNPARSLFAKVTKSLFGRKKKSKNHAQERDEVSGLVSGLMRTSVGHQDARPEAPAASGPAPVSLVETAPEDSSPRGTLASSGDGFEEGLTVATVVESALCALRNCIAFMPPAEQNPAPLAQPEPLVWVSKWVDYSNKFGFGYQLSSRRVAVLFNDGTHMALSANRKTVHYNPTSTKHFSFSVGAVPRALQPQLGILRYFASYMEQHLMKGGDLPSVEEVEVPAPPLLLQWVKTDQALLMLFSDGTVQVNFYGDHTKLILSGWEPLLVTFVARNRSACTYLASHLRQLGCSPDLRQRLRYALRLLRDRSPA
Chain of Receptor-type tyrosine-protein kinase FLT3 (Homo sapiens) (P36888 whole entry): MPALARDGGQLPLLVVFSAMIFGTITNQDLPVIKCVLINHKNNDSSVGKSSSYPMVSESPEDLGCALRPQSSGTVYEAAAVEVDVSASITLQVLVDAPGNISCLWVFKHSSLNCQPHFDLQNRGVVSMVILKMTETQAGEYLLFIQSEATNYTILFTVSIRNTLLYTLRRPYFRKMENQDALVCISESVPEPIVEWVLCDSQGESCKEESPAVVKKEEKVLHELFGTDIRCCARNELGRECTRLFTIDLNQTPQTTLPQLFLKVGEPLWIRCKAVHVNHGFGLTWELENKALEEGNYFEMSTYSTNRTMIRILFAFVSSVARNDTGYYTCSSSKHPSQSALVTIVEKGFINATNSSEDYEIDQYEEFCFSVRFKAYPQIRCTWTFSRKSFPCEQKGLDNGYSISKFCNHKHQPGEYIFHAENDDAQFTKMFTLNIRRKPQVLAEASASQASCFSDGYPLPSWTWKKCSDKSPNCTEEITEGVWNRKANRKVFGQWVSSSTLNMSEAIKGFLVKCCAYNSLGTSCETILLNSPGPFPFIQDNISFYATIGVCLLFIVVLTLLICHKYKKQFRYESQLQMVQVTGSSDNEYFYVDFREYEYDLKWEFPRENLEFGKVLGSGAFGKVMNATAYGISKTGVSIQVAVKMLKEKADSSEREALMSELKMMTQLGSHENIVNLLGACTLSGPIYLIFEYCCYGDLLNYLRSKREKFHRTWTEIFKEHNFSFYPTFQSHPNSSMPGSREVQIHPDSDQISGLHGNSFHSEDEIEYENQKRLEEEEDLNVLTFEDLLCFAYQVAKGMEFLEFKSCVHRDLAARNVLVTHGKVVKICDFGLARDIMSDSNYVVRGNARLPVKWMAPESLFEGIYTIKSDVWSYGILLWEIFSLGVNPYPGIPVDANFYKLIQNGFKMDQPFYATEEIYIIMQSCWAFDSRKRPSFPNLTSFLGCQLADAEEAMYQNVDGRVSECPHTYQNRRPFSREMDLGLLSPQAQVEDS
Chain of Serine/threonine-protein kinase PLK1 (P53350 whole entry): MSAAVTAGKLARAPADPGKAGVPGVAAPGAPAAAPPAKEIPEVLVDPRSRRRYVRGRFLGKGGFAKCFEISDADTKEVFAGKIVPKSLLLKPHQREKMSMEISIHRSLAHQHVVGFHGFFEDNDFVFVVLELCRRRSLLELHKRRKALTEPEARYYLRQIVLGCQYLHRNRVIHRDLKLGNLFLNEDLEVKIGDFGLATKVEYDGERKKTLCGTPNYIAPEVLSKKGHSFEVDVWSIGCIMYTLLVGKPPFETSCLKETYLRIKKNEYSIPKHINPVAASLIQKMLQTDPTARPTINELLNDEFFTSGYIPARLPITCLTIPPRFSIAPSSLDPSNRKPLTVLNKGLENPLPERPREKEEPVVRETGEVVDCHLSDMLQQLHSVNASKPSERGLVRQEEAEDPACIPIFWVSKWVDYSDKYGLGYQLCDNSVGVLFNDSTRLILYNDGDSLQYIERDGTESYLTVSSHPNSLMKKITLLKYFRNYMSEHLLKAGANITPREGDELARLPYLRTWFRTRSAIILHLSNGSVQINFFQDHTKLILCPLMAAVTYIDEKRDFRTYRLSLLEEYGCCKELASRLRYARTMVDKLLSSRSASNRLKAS

C[C@H]1c2cccc(O)c2C(=O)C2=C(O)[C@]3(O)C(=O)C(C(N)=O)=C(O)[C@@H](N(C)C)[C@@H]3[C@@H](O)[C@@H]21 [DOXYCYCLINE ANHYDROUS] was tested, and the Activity [1] was 80%, the Activity [2] was “Active” and the “fold change (FC)” value [3] was 2. For the same compound, the Activity [4] was “inactive” and the Activity [5] was “Active”.

CCOc1cc(N2CCC(O)CC2)ccc1Nc1ncc2c(n1)N(C1CCCC1)CCC(=O)N2C was tested, and the Activity [6] was 0%, the Kd [7] was 5000 nM and the Activity [8] was “inactive”. For the same compound, the Activity [9] was 4%, the Kd [10] was 140 nM and the Kd [11] was 3100 nM. The Activity [12] was “Active”, the Activity [13] was 14% and the Activity [14] was 24%. For the same compound, the Activity [15] was “Active”, the Kd [16] was 1600 nM and the Kd [17] was 61 nM. The Activity [18] was 2%.

In the case of Cc1cc(Nc2cc(N3CCN(C)CC3)nc(Sc3ccc(NC(=O)C4CC4)cc3)n2)n[nH]1, the Activity [19] is reported as “Active”.
